Reference: ChEMBL document CHEMBL4665711, “Synthesis of (Z)-3-(arylamino)-1-(3-phenylimidazo[1,5-a]pyridin-1-yl)prop-2-en-1-ones as potential cytotoxic agents” (Bioorg Med Chem Lett, 2020)
The source made the active and inactive calls. The calls are words filed in the database; no cut-off is given here.

Assays:
HCT-116 [1] = assay: Induction of apoptosis in human HCT-116 cells assessed as necrotic cells at 1 uM incubated for 48 hrs by annexin-V and propidium iodide staining based flow cytometry analysis (reference value: 0.36 %); format: functional
HCT-116 [2] = assay: Induction of apoptosis in human HCT-116 cells assessed as early apoptotic cells at 0.5 uM incubated for 48 hrs by annexin-V and propidium iodide staining based flow cytometry analysis (reference value: 1.87 %); format: functional
HCT-116 [3] = assay: Induction of apoptosis in human HCT-116 cells assessed as viable cells at 2.5 uM incubated for 48 hrs by annexin-V and propidium iodide staining based flow cytometry analysis (reference value: 96.29 %); format: functional; settings: read-out: Activity
HCT-116 [4] = assay: Induction of mitochondrial membrane potential loss in human HCT-116 cells assessed as cells with hyperpolarized mitochondria by measuring decrease in J-aggregates red fluorescence intensity at 0.5 uM incubated for 48 hrs by JC1 staining based flow cytometry analysis (reference value: 86.42 %); format: functional; parameters: scale not given: the % may be the effect or the level left
HCT-116 [5] = assay: Induction of mitochondrial membrane potential loss in human HCT-116 cells assessed as cells with hyperpolarized mitochondria by measuring decrease in J-aggregates red fluorescence intensity at 1 uM incubated for 48 hrs by JC1 staining based flow cytometry analysis (reference value: 86.42 %); format: functional; parameters: scale not given: the % may be the effect or the level left
HCT-116 [6] = assay: Induction of ROS production in human HCT-116 cells incubated for 24 hrs by DCFDA staining based fluorescence microscopic analysis; format: functional, cell-based; settings: dose microM 0.5-2.5, time 24.0 hrs
How it was run: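 For intracellular ROS, HCT-116 cells were incubated at 0.5, 1 and 2.5 µM for 24 h and stained with DCFDA. Cells were imaged by fluorescence microscopy, and DCF fluorescence was quantified at 480/535 nm excitation/emission in arbitrary units against control.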

HCT-116 [7] = assay: Induction of apoptosis in human HCT-116 cells assessed as micronuclei formation at 0.5 to 2.5 uM incubated for 48 hrs by DAPI staining based fluorescence microscopic analysis; format: functional, cell-based; settings: dose microM 0.5-2.5, time 48.0 hrs
How it was run: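 Nuclear morphology was imaged by fluorescence microscopy using a DAPI filter at 200×; untreated cells served as control.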

HCT-116 [8] = assay: Induction of apoptosis in human HCT-116 cells assessed as membrane blebbing at 0.5 to 2.5 uM incubated for 24 hrs by acridine orange staining based microscopic analysis; format: functional, cell-based; settings: dose microM 0.5-2.5, time 24.0 hrs
How it was run: (§1)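 HCT-116 cells were incubated at 0.5, 1.0 and 2.5 µM for 24 h and stained with acridine orange. Green fluorescence (excitation 480-490 nm), chromatin distribution and blebbing were inspected microscopically at 200× against untreated controls.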

HCT-116 [9] = assay: Induction of apoptosis in human HCT-116 cells assessed as irregular distribution of chromatin at 0.5 to 2.5 uM incubated for 24 hrs by acridine orange staining based microscopic analysis; format: functional, cell-based; settings: dose microM 0.5-2.5, time 24.0 hrs; how it was run: as §1
HCT-116 [10] = assay: Induction of cell cycle arrest in human HCT-116 cells assessed as G2/M phase at 2.5 uM incubated for 48 hrs by propidium iodide based flow cytometry analysis (reference value: 15.3 %); format: functional
HCT-116 [11] = assay: Induction of cell cycle arrest in human HCT-116 cells assessed as G2/M phase at 1 uM incubated for 48 hrs by propidium iodide based flow cytometry analysis (reference value: 15.3 %); format: functional
HCT-116 [12] = assay: Induction of cell cycle arrest in human HCT-116 cells assessed as G2/M phase at 0.5 uM incubated for 48 hrs by propidium iodide based flow cytometry analysis (reference value: 15.3 %); format: functional
HCT-116 [13] = assay: Induction of cell cycle arrest in human HCT-116 cells assessed as S phase at 1 uM incubated for 48 hrs by propidium iodide based flow cytometry analysis (reference value: 7.8 %); format: functional
HCT-116 [14] = assay: Induction of cell cycle arrest in human HCT-116 cells assessed as S phase at 0.5 uM incubated for 48 hrs by propidium iodide based flow cytometry analysis (reference value: 7.8 %); format: functional
HCT-116 [15] = assay: Induction of cell cycle arrest in human HCT-116 cells assessed as sub-G1 phase at 1 uM incubated for 48 hrs by propidium iodide based flow cytometry analysis (reference value: 2.1 %); format: functional
MDA-MB-231 = assay: Cytotoxicity against human MDA-MB-231 cells assessed as reduction in cell viability incubated for 48 hrs by MTT assay; format: functional, cell-based; settings: MDA-MB-231, 48 h
How it was run: (§2)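 Cancer cell lines were exposed to drug for 48 h, and the 50% inhibitory concentration was determined. Values are averages of three individual experiments. A549, HCT-116, BT-474 and MDA-MB-231 are human lines; B16F10 is a murine melanoma line.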

A549 = assay: Cytotoxicity against human A549 cells assessed as reduction in cell viability incubated for 48 hrs by MTT assay; format: functional, cell-based; settings: A549, 48 h; how it was run: as §2
HCT-116 [16] = assay: Cytotoxicity against human HCT-116 cells assessed as reduction in cell viability incubated for 48 hrs by MTT assay; format: functional, cell-based; settings: HCT-116, 48 h; how it was run: as §2

O=C(/C=C\Nc1ccc(Cl)cc1)c1nc(-c2ccc(F)cc2)n2ccccc12
Activity (HCT-116 [1]): 3.49%
Activity (HCT-116 [2]): 6.17%
viability at 2.5 µM (HCT-116 [3]): 77.4%
Activity (HCT-116 [4]): 85.48%
Activity (HCT-116 [5]): 78.07%
Activity (HCT-116 [6]): Dose-dependent effect
Activity (HCT-116 [7]): Active
Activity (HCT-116 [8]): Active
Activity (HCT-116 [9]): Active
Activity (HCT-116 [10]): 15.6%
Activity (HCT-116 [11]): 16.4%
Activity (HCT-116 [12]): 15%
Activity (HCT-116 [13]): 9.7%
Activity (HCT-116 [14]): 7%
Activity (HCT-116 [15]): 1.9%
IC50 (MDA-MB-231): 4.25 µM
IC50 (A549): 5.09 µM
IC50 (HCT-116 [16]): 1.21 µM
